DENV2 CPE rescue = inhibitors of DENV2 cytopathic effect, primary screen, cell-based, plate reader, single concentration; DENV2-infected cells, cytopathic effect rescue; CPE inhibition, % at 9.99 µM; 350,000 tested, 1.7% active; in the data active = CPE inhibition above about 20%, passing the limit was not always enough; tested in BHK-21 cells;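 also: 0% = median of neutral control wells and 100% = median of positive control wells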
CAL PDZ FP-1 = CAL PDZ peptide-binding inhibitors, primary screen, biochemical, fluorescence polarization, Cer-tagged CAL PDZ, HTS; Golgi-associated PDZ and coiled-coil motif-containing protein (Homo sapiens), Q9HD26; purified CAL PDZ, TMR-peptide fluorescence polarization, 1 h; inhibition, % at 20 µM; 330,000 tested, 0.02% active; AID 504414, 2011;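 active = highest replicate inhibition of at least 40%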;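 also: plate controls were DMSO neutral control wells for no effect and unlabeled competitor peptide control wells for full effect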
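Assay system – tagged CAL PDZ protein CerCALP, purified · Timing – 1 h at RT · Compound – single point, 20 µM · Measured by – fluorescence polarization from S- and P-plane intensities, G-factor corrected · Evaluation – inhibition from polarization loss · Probe or stimulus – TMR reporter peptide T*-PRC34 · Buffer or medium – pH 7.4 phosphate-saline buffer, reducing agent, detergent, IgG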
ERAP1 HTS inh = human ERAP1 aminopeptidase inhibitors, primary screen, biochemical, single point, plate reader; Endoplasmic reticulum aminopeptidase 1 (Homo sapiens), Q9NZ08; recombinant ERAP1, Leu-AMC fluorescence, 60 min; inhibition, % at 10.7 µM; 340,000 tested, 0.15% active;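 active = mean replicate inhibition of at least 30%, or all replicates individually reaching that 30% level; inactive = mean below 30% and not every replicate reaching it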;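 also: 0% = neutral control wells and 100% = L-leucinethiol positive control wells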
SIRT5 inh = SIRT5 desuccinylase inhibitors, primary screen, biochemical, fluorescence imaging, single point, set 5 | 330,000 tested, 1.1% active | inhibition, % at 15 µM | Purified SirT5, succinyl-peptide AMC, trypsin-coupled fluorescence | NAD-dependent protein deacylase sirtuin-5, mitochondrial (Homo sapiens), Q9NXA8; in the data active = inhibition above about 15%
Target sequence (Q9NXA8 whole entry, looked up): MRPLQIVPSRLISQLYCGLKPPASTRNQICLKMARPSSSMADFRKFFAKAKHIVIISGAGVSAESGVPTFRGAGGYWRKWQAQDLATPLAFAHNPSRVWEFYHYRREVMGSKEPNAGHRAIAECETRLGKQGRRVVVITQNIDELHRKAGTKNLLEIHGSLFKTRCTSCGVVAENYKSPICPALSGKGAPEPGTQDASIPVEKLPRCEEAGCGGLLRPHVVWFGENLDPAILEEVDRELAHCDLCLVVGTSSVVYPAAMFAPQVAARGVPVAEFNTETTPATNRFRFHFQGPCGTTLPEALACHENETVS
CAL PDZ FP-2 = untagged CAL PDZ binding inhibitors, primary screen, biochemical, fluorescence polarization, HTS. Golgi-associated PDZ and coiled-coil motif-containing protein (Homo sapiens), Q9HD26. purified CAL PDZ, TMR-peptide fluorescence polarization, 1 h. inhibition, % at 24.9 µM. 300,000 tested, 0.92% active. AID 602252, 2012;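 active = mean inhibition of at least 30% with at least half of replicates also reaching 30%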;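 also: 0% = DMSO neutral control and 100% = excess unlabeled competitor peptide PRC23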
S100A4 MyoIIA = inhibitors of S100A4-myosin IIA peptide binding, primary screen, biochemical, fluorescence polarization, TAMRA-MyoIIA peptide; Protein S100-A4 (Homo sapiens), P26447; inhibition, % at 10.7 µM; 360,000 tested, 0.14% active; AID 652163, 2013;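 active = mean inhibition of at least 70% across replicates, with every replicate also reaching that level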
Target sequence (P26447 whole entry, looked up): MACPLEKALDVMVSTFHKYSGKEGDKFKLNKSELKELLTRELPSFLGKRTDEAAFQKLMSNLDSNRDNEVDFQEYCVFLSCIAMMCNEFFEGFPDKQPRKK
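Assay system: human S100A4 monomer with TAMRA-labelled myosin IIA peptide / Buffer or medium: Calcium-containing HEPES buffer, pH 7.2 / Reagent: TAMRA-labelled myosin IIA heavy-chain peptide probe, 5 nM / Compound: one dose per compound / Timing: polarization read 5 min after assay mix addition, stable 5–60 min / Benchmarks: neutral control DMSO, positive control TFP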
Starred values were filed as active, the others as inactive; ? = inconclusive; nt = no result shown. Rows were chosen to be rich in hits. Some 2.9% of all compounds tested hit in one or more screens of this group.

SMILES | DENV2 CPE rescue | CAL PDZ FP-1 | ERAP1 HTS inh | SIRT5 inh | CAL PDZ FP-2 | S100A4 MyoIIA
O=C(N/N=C/c1ccc(O)cc1)Nc1cccc2nsnc12 | -8 | 4 | -6 | -3 | 31* | 23
O=C(C[C@H]1CC[C@H](NC(=O)c2ccc3c(c2)OCO3)[C@H](CO)O1)NCc1ccc(F)cc1 | -1 | nt | -1 | 3 | nt | 1
Cc1ccc(S(=O)(=O)NC(CC(C)C)C(=O)NCC(c2ccco2)N2CCCCC2)cc1 (stereo unspecified) | nt | 0 | 4 | -4 | -3 | -2
CCC(=O)c1ccc(N2CCCCC2)c(F)c1 | nt | -2 | nt | nt | 161* | nt
COc1ccccc1CNC(=O)C[C@@H]1C[C@H]2c3cc(NC(=O)NC4CCCC4)ccc3O[C@H]2[C@H](CO)O1 | -3 | nt | 5 | 5 | nt | -1
CC(C)NC(=O)Nc1ccc2c(c1)C(=O)N([C@H](C)CO)C[C@@H](C)[C@@H](CN(C)S(=O)(=O)c1cccs1)OCCCC[C@H](C)O2 | ? | nt | -4 | 8 | nt | -8
CCCC/C=C/C(NC(=O)CCc1ccccc1)c1ccccc1 (stereo unspecified) | 12 | 0 | 0 | nt | -4 | -4
COc1cccc(CNC(=O)C[C@H]2CC[C@@H]3[C@@H](COc4ccc(NC(=O)c5cccs5)cc4C(=O)N3C)O2)c1 | ? | nt | 0 | 25* | nt | -1
CCCCc1cc(=O)oc2cc(C)cc(OCC(=O)N3CCC(C(N)=O)CC3)c12 | 61* | 0 | 3 | -5 | -5 | 55
CCNC(=O)Nc1ccc2c(c1)C(=O)N(C)[C@H]1CC[C@H](CC(=O)NCC3CCCCC3)O[C@H]1CO2 | 8 | nt | -2 | 4 | nt | 6
O=C(O)c1ccccc1NS(=O)(=O)c1ccc(NNC(=S)Nc2ccc(OC(F)F)cc2)c([N+](=O)[O-])c1 | -4 | -1 | 6 | 24* | -3 | 1
COc1ccc(CN(C)C[C@@H]2Oc3ccc(NC(=O)CCN4CCOCC4)cc3C(=O)N([C@@H](C)CO)C[C@@H]2C)cc1 | -4 | nt | -1 | nt | nt | 11
Cc1nnc(NC(=O)CSc2nnc(CCNC(=O)c3ccccc3F)n2C)s1 | 10 | 0 | -2 | -14 | -1 | -8
CC(C)NC(=O)Nc1ccc2c(c1)C(=O)N([C@H](C)CO)C[C@@H](C)[C@@H](CN(C)Cc1ccc(C(=O)O)cc1)OCCCC[C@H](C)O2 | 39* | nt | -3 | -3 | nt | 4
CCCC(=O)N1CCC2(CC1)CN(C(=O)C1CCC1)[C@@H](CO)c1[nH]c3cc(OC)ccc3c12 | -6 | nt | nt | -6 | nt | -2
CN(Cc1ccccc1)c1ccc(C(CC(N)=O)NC(=O)Cc2ccc(Br)cc2)cc1[N+](=O)[O-] (stereo unspecified) | 136* | -2 | -1 | nt | -1 | 56
Oc1ccccc1C=NCC(O)c1ccccc1 (stereo unspecified) | 76* | -1 | -2 | -4 | 1 | -4
CC(C)NC(=O)N(C)C[C@@H]1Oc2ccc(NC(=O)Cc3ccccc3)cc2C(=O)N([C@H](C)CO)C[C@H]1C | 78* | nt | -2 | 0 | nt | -2
CC(=O)OC(COC1C[C@@H]2CC[C@@]1(C)C2(C)C)C[N+]1(C)CCCCC1 (stereo partly specified) | 0 | 1 | 100* | -5 | 1 | -4
COc1ccc(S(=O)(=O)N(C)C[C@@H]2OCCCC[C@H](C)Oc3ccc(NS(=O)(=O)c4ccc(F)cc4)cc3C(=O)N([C@@H](C)CO)C[C@@H]2C)cc1 | ? | nt | 3 | 20* | nt | -8
COc1ccc(NC(=O)N(C)C[C@H]2Oc3ccc(N(C)C)cc3CC(=O)N([C@H](C)CO)C[C@@H]2C)cc1 | 16 | nt | -1 | -6 | nt | -10
CN1CCN(CC(=O)Nc2nc3ccccc3s2)CC1 | 7 | -1 | -2 | 21* | nt | 0
Nc1cccc(O)c1 | 21* | -1 | 0 | nt | 1 | -1

Bioassay records from PubChem BioAssay.
